The source of these data is ChEMBL document CHEMBL4145654, “Structure-Based Discovery of CF53 as a Potent and Orally Bioavailable Bromodomain and Extra-Terminal (BET) Bromodomain Inhibitor” (J Med Chem, 2018).

Data set [1] addresses Bromodomain-containing protein 4 (Homo sapiens, UniProt O60885). Kind of data set: Inhibition of FAM-labeled ZBA248 binding to recombinant human BRD4 bromodomain 1 (44 to 168 residues) expressed in Rosetta2 Escherichia coli DE3 cells after 30 mins by fluorescence polarization assay. Put shortly: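 Recombinant human BRD4 BD1 (residues 44−168) in a fluorescence polarization competitive binding assay, run as described in earlier work.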
(In general: Fluorescence polarisation rises when a labelled molecule tumbles more slowly, as on binding a larger partner.)

In another data set the test system is MOLM-13. In words: Growth inhibition of human MOLM13 cells after 4 days by WST-8 assay. The settings on record: MOLM-13, 96 h. The class given is functional, cell-based. Put shortly: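 Leukemia cells, used within 3 months of thaw, were seeded at 10 000 cells/well and exposed to serially diluted compound in culture medium for 4 days. WST-8 reagent was added at 10% (v/v) final for 1−3 h, and absorbance was read at 450 nm. Readings were normalized to DMSO-treated cells, and the IC50 was fitted by nonlinear regression.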
For orientation: Tetrazolium dyes change colour on reduction, which living cells bring about.

Data set [2] is described as follows: Plasma concentration in SCID mouse xenografted with human MDA-MB-231 cells at 50 mg/kg administered via oral gavage measured after 6 hrs. Format: ADME, organism-based. The method, boiled down: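 SCID mice carrying MDA-MB-231 tumors dosed orally at 50 mg/kg. Plasma drug level determined by LC-MS/MS (positive-ion MRM, C18 column, formic acid/acetonitrile gradient). Value is the mean from two mice per time point.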

Data set [3] can be described thus: Clearance in Balb/c mouse at 5 mg/kg, iv by LC-MS/MS analysis. The class given is ADME, organism-based. The settings on record: in vivo. Put shortly:
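Balb/c mice dosed iv at 5.0 mg/kg or po at 25 mg/kg, compound in vehicle of 20% (v/v) PCP and 70% (v/v) PBS. Serial blood samples taken at 0, 5, 15, 30 min and 1, 2, 4, 6, 8, 24 h. Plasma obtained by centrifugation and stored at −80 °C. Analysis by LC-MS/MS, positive-ion MRM. Parameters from noncompartmental analysis.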

The test system of a further data set is MDA-MB-231. In words: Antitumor activity against human MDA-MB-231 cells xenografted in SCID mouse assessed as tumor growth inhibition at 50 mg/kg administered via oral gavage measured on day 44. Format: functional. The settings on record: MDA-MB-231, po, 1056 h, read-out: TGI. The method, boiled down:
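Each SCID mouse received a single dorsal subcutaneous tumor of 5 × 10⁶ RS4;11 or MDA-MB-231 cells in 50% Matrigel. At about 100 mm3, mice were randomised to treatment or vehicle control groups. Dosing was by oral gavage at the stated schedules. Tumor volume was L × W²/2, and body weight was tracked. TGI versus vehicle at end of treatment was tested by unpaired two-tailed t-test.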
In general terms: In xenograft studies the graft and the host belong to different species.

Another data set has as its system Mus musculus. In words: Toxicity in SCID mouse xenografted with human MDA-MB-231 cells assessed as change in body weight at 10 to 50 mg/kg administered via oral gavage measured 2 to 3 times per week during compound dosing and measured weekly post treatment. The class given is organism-based. The settings on record: in vivo. The method, boiled down: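 Xenografts raised by subcutaneous dorsal injection of 5 × 10⁶ cells in 50% Matrigel into SCID mice, one tumor per mouse. Mice randomized to treatment or vehicle groups at about 100 mm3 tumor volume. Compounds given by oral gavage at the indicated dose-schedules, with percentage body-weight change tracked alongside tumor volume (L × W²/2).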

For data set [4], the target named is Bromodomain-containing protein 2 (Homo sapiens, UniProt P25440). Kind of data set: Binding affinity to human BRD2 bromodomain 1 (K71 to N194 residues) expressed in bacterial expression system by BROMOscan assay.
The target in data set [5] is Bromodomain-containing protein 3 (Homo sapiens, UniProt Q15059). In words: Binding affinity to human BRD3 bromodomain 1 (P24 to E144 residues) expressed in bacterial expression system by BROMOscan assay.
Data set [6] addresses T1, Bromodomain testis-specific protein (Homo sapiens, UniProt Q58F21). Kind of data set: Binding affinity to human BRDT bromodomain 1 (N21 to E137 residues) expressed in bacterial expression system by BROMOscan assay.
The target in data set [7] is T1, Bromodomain testis-specific protein. In words: Binding affinity to human BRDT bromodomain 2 (K250 to E382 residues) expressed in bacterial expression system by BROMOscan assay.
A further data set concerns the target CREB-binding protein (Homo sapiens, UniProt Q92793). In words: Binding affinity to human CREBBP (R1081 to G1197 residues) expressed in bacterial expression system by BROMOscan assay.
The target of data set [8] is Histone acetyltransferase p300 (Homo sapiens, UniProt Q09472). Kind of data set: Binding affinity to human EP300 (A1040 to G1161 residues) expressed in bacterial expression system by BROMOScan assay.
The target of data set [9] is ATPase family AAA domain-containing protein 2B (Homo sapiens, UniProt Q9ULI0). Kind of data set: Binding affinity to human ATAD2B (Q955 to R1082 residues) expressed in bacterial expression system by BROMOScan assay.
The target of data set [10] is Bromodomain adjacent to zinc finger domain protein 2B (Homo sapiens, UniProt Q9UIF8). Kind of data set: Binding affinity to human BAZ2B (S2054 to S2168 residues) expressed in bacterial expression system by BROMOScan assay.
Data set [11] addresses Bromodomain-containing protein 1 (Homo sapiens, UniProt O95696). Kind of data set: Binding affinity to human BRD1 (E556 to A688 residues) expressed in bacterial expression system by BROMOScan assay.
In data set [12] the target is Bromodomain-containing protein 8 (Homo sapiens, UniProt Q9H0E9). In words: Inhibition of BRD8 bromodomain 2 (unknown origin) by BROMOScan assay.
For data set [13], the target named is Bromodomain-containing protein 9 (Homo sapiens, UniProt Q9H8M2). In words: Binding affinity to human BRD9 (R130 to V259 residues) expressed in bacterial expression system by BROMOScan assay.
In another data set the target is Protein polybromo-1 (Homo sapiens, UniProt Q86U86). Kind of data set: Binding affinity to human PBRM1 bromodomain 5 (S645 to D766 residues) expressed in bacterial expression system by BROMOScan assay.
The target in data set [14] is SWI/SNF-related matrix-associated actin-dependent regulator of chromatin subfamily A member 4 (Homo sapiens, UniProt P51532). In words: Binding affinity to human SMARCA4 (A1448 to S1575 residues) expressed in bacterial expression system by BROMOScan assay.
Data set [15] is filed under the species Homo sapiens. Kind of data set: Selectivity index, ratio of Kd for human CECR2 (P423 to D543 residues) to Kd for human BRD2 bromodomain 2 (E348 to D455 residues).
The species entered for data set [16] is Homo sapiens. Kind of data set: Selectivity index, ratio of Kd for human CECR2 (P423 to D543 residues) to Kd for human BRD3 bromodomain 1 (P24 to E144 residues).
The species entered for data set [17] is Homo sapiens. In words: Selectivity index, ratio of Kd for human CECR2 (P423 to D543 residues) to Kd for human BRD3 bromodomain 2 (G306 to P416 residues).
Data set [18] is filed under the species Homo sapiens. In words: Selectivity index, ratio of Kd for human CREBBP (R1081 to G1197 residues) to Kd for human BRD2 bromodomain 2 (E348 to D455 residues).

Chain of SWI/SNF-related matrix-associated actin-dependent regulator of chromatin subfamily A member 4 (P51532 whole entry, the tested form may be a part): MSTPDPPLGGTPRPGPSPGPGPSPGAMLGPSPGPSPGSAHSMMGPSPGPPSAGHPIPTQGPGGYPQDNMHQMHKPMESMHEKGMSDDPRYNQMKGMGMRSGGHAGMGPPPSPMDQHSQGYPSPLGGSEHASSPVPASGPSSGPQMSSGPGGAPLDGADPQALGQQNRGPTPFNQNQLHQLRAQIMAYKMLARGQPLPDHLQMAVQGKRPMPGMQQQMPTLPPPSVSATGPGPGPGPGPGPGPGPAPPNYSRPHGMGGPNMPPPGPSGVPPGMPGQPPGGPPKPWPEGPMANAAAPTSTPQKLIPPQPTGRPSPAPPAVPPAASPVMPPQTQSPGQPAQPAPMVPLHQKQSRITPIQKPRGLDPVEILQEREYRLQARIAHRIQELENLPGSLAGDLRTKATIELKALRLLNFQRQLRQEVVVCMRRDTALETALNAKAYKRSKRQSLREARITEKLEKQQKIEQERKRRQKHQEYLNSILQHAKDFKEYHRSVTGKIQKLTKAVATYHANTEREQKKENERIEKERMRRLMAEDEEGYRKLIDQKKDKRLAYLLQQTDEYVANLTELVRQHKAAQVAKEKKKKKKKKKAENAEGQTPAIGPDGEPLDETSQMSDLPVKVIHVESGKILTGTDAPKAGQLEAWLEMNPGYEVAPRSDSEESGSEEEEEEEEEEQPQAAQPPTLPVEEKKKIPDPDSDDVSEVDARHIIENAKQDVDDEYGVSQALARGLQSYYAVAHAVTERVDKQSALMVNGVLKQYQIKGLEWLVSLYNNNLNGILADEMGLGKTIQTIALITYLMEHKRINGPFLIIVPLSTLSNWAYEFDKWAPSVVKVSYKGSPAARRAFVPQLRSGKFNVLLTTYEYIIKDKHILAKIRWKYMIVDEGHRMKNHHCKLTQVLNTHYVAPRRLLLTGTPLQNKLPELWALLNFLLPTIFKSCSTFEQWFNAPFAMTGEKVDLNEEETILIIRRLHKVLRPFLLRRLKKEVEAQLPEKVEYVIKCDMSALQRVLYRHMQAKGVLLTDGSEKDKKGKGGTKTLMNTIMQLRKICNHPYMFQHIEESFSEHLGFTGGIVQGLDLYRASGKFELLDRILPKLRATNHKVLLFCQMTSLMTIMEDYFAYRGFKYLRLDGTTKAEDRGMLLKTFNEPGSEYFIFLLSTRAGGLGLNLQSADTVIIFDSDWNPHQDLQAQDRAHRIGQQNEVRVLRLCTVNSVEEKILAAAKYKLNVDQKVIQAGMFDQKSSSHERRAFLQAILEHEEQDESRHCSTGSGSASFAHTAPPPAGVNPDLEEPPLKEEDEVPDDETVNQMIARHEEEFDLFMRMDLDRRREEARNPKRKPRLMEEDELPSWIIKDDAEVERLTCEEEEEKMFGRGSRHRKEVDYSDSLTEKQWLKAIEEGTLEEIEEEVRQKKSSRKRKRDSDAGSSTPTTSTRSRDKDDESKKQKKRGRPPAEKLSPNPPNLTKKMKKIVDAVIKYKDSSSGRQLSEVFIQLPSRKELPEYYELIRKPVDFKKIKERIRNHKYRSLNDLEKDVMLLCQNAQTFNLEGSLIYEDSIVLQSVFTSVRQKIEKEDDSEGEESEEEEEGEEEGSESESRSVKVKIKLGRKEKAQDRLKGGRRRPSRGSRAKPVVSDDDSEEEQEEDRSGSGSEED
Chain of Bromodomain-containing protein 2 (P25440 whole entry, the tested form may be a part): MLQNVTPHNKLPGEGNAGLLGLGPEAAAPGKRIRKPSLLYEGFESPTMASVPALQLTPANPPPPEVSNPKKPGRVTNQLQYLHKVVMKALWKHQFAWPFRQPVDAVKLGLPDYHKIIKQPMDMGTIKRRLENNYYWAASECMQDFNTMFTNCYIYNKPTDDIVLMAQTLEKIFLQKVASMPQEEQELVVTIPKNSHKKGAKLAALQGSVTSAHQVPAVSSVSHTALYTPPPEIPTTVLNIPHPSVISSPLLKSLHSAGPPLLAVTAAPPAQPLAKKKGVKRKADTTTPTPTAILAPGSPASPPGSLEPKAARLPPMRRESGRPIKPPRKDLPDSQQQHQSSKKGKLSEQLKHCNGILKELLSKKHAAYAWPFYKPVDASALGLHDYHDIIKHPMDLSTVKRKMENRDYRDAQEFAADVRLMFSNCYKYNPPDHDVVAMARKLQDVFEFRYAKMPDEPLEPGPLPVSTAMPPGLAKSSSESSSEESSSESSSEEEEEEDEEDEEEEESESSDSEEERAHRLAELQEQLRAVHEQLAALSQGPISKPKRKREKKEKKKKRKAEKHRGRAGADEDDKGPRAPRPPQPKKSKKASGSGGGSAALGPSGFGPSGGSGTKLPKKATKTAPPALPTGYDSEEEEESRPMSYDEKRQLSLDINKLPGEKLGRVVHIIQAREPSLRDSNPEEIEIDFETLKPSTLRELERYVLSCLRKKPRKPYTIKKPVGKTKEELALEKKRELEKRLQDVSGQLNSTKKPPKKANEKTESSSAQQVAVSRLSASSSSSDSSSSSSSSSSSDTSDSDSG
Chain of Bromodomain-containing protein 3 (Q15059 whole entry, the tested form may be a part): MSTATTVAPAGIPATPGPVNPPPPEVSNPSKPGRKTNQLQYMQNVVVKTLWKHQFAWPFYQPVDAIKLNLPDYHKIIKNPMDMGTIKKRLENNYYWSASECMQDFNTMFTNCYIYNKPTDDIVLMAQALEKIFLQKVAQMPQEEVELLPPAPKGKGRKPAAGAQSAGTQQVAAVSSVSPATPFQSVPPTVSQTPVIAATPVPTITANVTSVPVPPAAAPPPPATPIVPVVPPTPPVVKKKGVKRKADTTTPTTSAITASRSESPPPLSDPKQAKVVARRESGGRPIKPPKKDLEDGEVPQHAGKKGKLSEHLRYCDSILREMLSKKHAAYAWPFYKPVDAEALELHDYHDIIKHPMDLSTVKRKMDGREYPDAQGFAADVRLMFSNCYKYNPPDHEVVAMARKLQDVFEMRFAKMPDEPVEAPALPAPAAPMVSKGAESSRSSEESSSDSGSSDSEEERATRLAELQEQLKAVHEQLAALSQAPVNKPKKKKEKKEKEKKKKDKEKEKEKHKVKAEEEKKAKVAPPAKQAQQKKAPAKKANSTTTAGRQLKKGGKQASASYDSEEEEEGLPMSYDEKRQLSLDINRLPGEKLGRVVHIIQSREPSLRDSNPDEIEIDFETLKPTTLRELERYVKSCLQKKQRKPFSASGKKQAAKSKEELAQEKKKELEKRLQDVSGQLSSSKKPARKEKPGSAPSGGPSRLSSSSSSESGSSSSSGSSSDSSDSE
Chain of Bromodomain-containing protein 1 (O95696 whole entry, the tested form may be a part): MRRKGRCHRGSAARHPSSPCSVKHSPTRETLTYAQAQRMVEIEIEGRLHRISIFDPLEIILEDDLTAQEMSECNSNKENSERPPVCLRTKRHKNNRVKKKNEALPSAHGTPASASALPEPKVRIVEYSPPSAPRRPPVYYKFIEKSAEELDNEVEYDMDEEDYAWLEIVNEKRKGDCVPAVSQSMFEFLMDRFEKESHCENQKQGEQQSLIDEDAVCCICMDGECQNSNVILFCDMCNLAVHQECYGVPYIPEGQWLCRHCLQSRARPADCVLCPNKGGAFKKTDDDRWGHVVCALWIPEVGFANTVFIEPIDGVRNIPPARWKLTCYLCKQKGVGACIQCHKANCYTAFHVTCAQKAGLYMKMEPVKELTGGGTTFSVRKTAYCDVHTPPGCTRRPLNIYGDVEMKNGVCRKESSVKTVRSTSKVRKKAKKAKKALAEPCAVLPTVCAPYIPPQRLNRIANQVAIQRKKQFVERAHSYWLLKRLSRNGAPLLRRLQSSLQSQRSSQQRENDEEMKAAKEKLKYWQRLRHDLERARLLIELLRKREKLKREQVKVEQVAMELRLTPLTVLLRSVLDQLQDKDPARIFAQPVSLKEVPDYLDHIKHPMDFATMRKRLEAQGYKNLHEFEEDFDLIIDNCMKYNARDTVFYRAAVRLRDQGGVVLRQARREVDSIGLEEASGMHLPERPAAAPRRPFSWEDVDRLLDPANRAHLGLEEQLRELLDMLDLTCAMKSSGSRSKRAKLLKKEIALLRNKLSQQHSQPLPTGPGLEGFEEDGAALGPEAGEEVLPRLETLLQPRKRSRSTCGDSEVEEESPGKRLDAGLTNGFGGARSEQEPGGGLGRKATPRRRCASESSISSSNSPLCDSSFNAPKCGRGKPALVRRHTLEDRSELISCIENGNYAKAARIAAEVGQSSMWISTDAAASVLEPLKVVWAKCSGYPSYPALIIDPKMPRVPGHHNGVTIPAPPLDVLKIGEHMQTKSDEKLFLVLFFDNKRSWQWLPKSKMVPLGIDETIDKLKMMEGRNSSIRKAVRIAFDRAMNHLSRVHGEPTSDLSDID
Chain of Bromodomain-containing protein 9 (Q9H8M2 whole entry, the tested form may be a part): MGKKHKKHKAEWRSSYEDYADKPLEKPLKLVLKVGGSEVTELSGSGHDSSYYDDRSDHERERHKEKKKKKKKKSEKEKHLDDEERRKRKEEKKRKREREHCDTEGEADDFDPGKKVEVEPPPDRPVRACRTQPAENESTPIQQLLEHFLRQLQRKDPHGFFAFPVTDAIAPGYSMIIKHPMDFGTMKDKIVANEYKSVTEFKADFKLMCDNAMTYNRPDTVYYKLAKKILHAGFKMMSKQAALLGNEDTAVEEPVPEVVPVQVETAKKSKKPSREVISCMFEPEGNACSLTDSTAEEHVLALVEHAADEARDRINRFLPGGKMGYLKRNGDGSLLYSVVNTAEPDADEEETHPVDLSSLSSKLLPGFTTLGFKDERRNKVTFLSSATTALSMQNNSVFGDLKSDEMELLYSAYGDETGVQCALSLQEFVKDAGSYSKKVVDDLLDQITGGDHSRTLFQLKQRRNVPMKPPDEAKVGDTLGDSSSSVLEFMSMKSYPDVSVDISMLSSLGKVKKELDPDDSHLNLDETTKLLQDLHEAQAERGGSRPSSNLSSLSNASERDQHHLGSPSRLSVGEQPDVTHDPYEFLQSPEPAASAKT

Turning to `COc1cc2c(cc1-c1c(C)noc1C)[nH]c1nc(C)nc(Nc3cc(C4CC4)nn3C)c12`, the values for the IC50 (in data set [1]; in the data set with MOLM-13) were 2 nM and 7 nM, respectively. In data set [1], the Ki is under 1 nM. This compound gave a concentration at 6 h in data set [2] of 7.37 µg/mL. Also, the clearance in [3] was 1.25 L/h/kg. Further, the inhibition in vivo at 50 mg/kg in the data set with MDA-MB-231 was 77.3%. For the same compound, in the data set on Mus musculus, the Activity entry was “Non-Toxic”. In addition, the Kd in [4] was 1.1 nM; in data set [5], 0.52 nM; in data set [6], 2 nM; in data set [7], 2.1 nM; on CREB-binding protein, 47 nM; in data set [8] it was 110 nM. For the same compound, the dissociation constant Kd (in [9]; in data set [10]; in data set [11]; in data set [12]; in data set [13]; on Protein polybromo-1) was over 5000 nM throughout. Also, in data set [14], the Kd was over 5000 nM. Moreover, the Selectivity Index in the data set listed under Homo sapiens [15] was over 50; in the data set filed under Homo sapiens [16], over 50; in the data set listed under Homo sapiens [17], over 50; in the data set filed under Homo sapiens [18], over 20.

The term IC50 denotes the midpoint of a concentration-inhibition curve. One may read the Ki as the dissociation constant of the complex between target and ligand, obtained from inhibition or displacement. As usually defined, the clearance is a measure of how efficiently the substance is removed, as volume per time. The low end stands for inefficient removal, the high end for efficient removal. In general, Kd refers to the equilibrium constant for the complex coming apart. Lower therefore signals higher affinity.
